Assay results from different studies.
Each line is one published result; the experiments were not run side by side.
Target: Receptor tyrosine-protein kinase erbB-2 (ERBB2, Homo sapiens, UniProt P04626)

SMILES | effect on | action | technique | tested at | quantity | result
COc1ccc2c(c1)O[C@@H](c1ccc(OC)c(OC)c1)C[C@H]2NC(=O)C1(c2ccc3c(c2)OC(F)(F)O3)CC1 | cell-free assay |  | competition with immobilised ligand | 1 µM | remaining binding | 75%
Cc1cc(NC(=O)c2cccc3cc(-c4cccc5[nH]nc(N)c45)ccc23)ccc1F | enzyme activity | inhibitor |  | 0.1 µM | activity vs control | 108%
COc1cc2c(N3CCN(C(=O)Nc4ccc(OC(C)C)cc4)CC3)ncnc2cc1OCCCN1CCCCC1 | cell-free assay |  |  | 0.5 µM | remaining signal | 104%
CCCOc1ccc([C@H]2[C@H](C(=O)O)[C@@H](c3ccc4c(c3)OCO4)CN2CC(=O)Nc2c(CC)cccc2CC)cc1 | cell-free assay |  | competition with immobilised ligand | 1 µM | remaining binding | 79%
C#Cc1cccc(Nc2ncnc3cc(OCCOC)c(OCCOC)cc23)c1 | cell-free assay |  |  | 0.5 µM | remaining signal | 52.8%
COc1cc2ncnc(Nc3ccc(Oc4ccccc4)c(C)c3C)c2cc1OC | enzyme activity | inhibitor |  | 1 µM | inhibition | 76%
COc1cccc2c(NCc3ccccc3)nc(-n3c(N)nc4ccccc43)nc12 | target engagement in cells | inhibitor | chemoproteomics | 20 mM | inhibition | 32.6%
C[C@@H]1CN(c2cc(-c3nn(C)c4ccc(OC5(C)CC5)cc34)ncn2)C[C@H](C)O1 | cell-free assay |  | competition with immobilised ligand | 1 µM | remaining binding | 80%
CC/C(=N\NC(=O)NCc1cccc(O)c1)c1ccc(O)c(C)c1O | enzyme activity | inhibitor |  | 0.1 µM | inhibition | 0.8%
Clc1ccc(Nc2nnc(Cc3ccncc3)c3ccccc23)cc1 | cell-free assay |  |  | 0.5 µM | remaining signal | 101%
Cc1ccc(C(=O)Nc2ccc(CN3CCN(C)CC3)c(C(F)(F)F)c2)cc1C#Cc1cnc2cccnn12 | enzyme activity | inhibitor |  | 23.5 nM | remaining activity | 44%
Cc1sc(C(=O)NC2COC2)cc1-n1cc(NC(=O)Nc2c(F)cccc2Cl)cn1 | enzyme activity | inhibitor |  | 10 µM | remaining activity | 64.1%
COc1cc(Cl)c(C(=O)N[C@@H](CN[C@H]2CC[C@@H](N)CC2)Cc2ccc(C#N)cc2)cc1-c1ccc(CN[C@H](C)c2ccc(C)cc2)o1 | enzyme activity | inhibitor |  | 1 µM | remaining activity | 91%
Oc1ccc(-c2nc(-c3ccncc3)c(-c3ccc(F)cc3)[nH]2)cc1 | cell-free assay |  |  | 0.5 µM | remaining signal | 95.5%
c1ccc(CNc2nc(N3CCOc4ccccc43)nc3c2CCCC3)cc1 | target engagement in cells | inhibitor | chemoproteomics | 20 mM | inhibition | 0.8%
Cc1ccc(C(=O)NCc2ccsc2)cc1C#Cc1cn(C(C)C)c2ncnc(N)c12 | enzyme activity | inhibitor |  | 1 µM | activity vs control | 66%
CS(=O)(=O)Nc1cccc(-c2csc(NC(=O)CSc3nc4nccnc4c(=O)n3CCc3ccccc3)n2)c1 | enzyme activity | inhibitor |  | 10 µM | inhibition | -12%
CN(C)C(=O)Cn1cc(-c2nc([C@@](C)(c3ccc(-c4cnc(N)nc4)cc3)C3CC3)no2)cn1 | cell-free assay |  | competition with immobilised ligand | 1 µM | remaining binding | 100%
O=C1Nc2ccc(Cl)cc2C1=Cc1cc(Cl)c(O)c(Cl)c1 | cell-free assay |  |  | 0.5 µM | remaining signal | 107%
Nc1ncnc2occ(-c3ccc(NC(=O)Nc4cc(C(F)(F)F)ccc4F)cc3)c12 | cell-free assay | inhibitor |  | 20 µM | remaining signal | 0%
C[C@H](c1ccnc(Nc2nc3ccc(-c4cc(N(C)C)ncn4)cc3[nH]2)c1)N1CCN(C(=O)CC(F)(F)F)CC1 | cell-free assay |  | competition with immobilised ligand | 0.1 µM | remaining binding | 100%
CC(C)(C)c1nc2c(s1)c1nc(N)ncc1c1ccc(NS(=O)(=O)c3c(F)cccc3F)c(F)c12 | enzyme activity | inhibitor | radiometric | 1 µM | remaining activity | 109%
CC(=O)N1CCC(c2ccc(C(=O)NC3=NCCN3)cc2C(F)(F)F)CC1 | cell-free assay |  | competition with immobilised ligand | 1 µM | remaining binding | 100%
CCCS(=O)(=O)Nc1ccc(F)c(C(=O)c2c[nH]c3ncc(-c4ccc(Cl)cc4)cc23)c1F | enzyme activity | inhibitor |  | 1 µM | inhibition | < 10%
O=C(NCc1ncc(C(F)(F)F)cc1Cl)c1ccc2c(c1)C1(CCS(=O)(=O)CC1)[C@H](C1CC1)N2S(=O)(=O)c1ccc(F)cc1 | cell-free assay |  | competition with immobilised ligand | 1 µM | remaining binding | 100%
Nc1nc(Nc2ccc(S(N)(=O)=O)cc2)nn1C(=O)c1c(F)cccc1F | cell-free assay |  |  | 0.5 µM | remaining signal | 91.1%
